The record followed here is ChEMBL document CHEMBL2176952, “Anticancer activity and cellular repression of c-MYC by the G-quadruplex-stabilizing 11-piperazinylquindoline is not dependent on direct targeting of the G-quadruplex in the c-MYC promoter” (J Med Chem, 2012).

Test [1] has as its system Nucleic Acid. The experiment in a line: Thermal stability of c-MYC G-quadruplex DNA assessed as change in melting temperature at DNA:compound ratio 1:1 by spectropolarimeter analysis. It counts as nucleic-acid assay. An outline of the steps: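 c-MYC G-quadruplex at 5 μM in 50 mM Tris-HCl pH 7.4, held 10 min at 25 °C, heated 10 min at 95 °C and air-cooled over ~30 min. Compound then added at 1 equivalent. Melting followed by CD spectropolarimetry; ΔTm = Tm with compound minus Tm of control.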

The test system of test [2] is HCT-116. The experiment in a line: Cytotoxicity against human HCT116 cells after 96 hrs by MTS assay. Conditions: HCT-116, 96 h. It counts as functional, cell-based. An outline of the steps: (§1)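 MTS viability after 96 h exposure. HCT-116 grown in DMEM, Raji in RPMI-1640, each with 10% FBS and penicillin/streptomycin at 37 °C, 5% CO2, kept in exponential growth. Compound spanned a 5–6 log range in 0.5 log steps. IC50 from non-linear regression; biological triplicates.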

Test [3] concerns Raji. The experiment in a line: Cytotoxicity against human Raji cells after 96 hrs by MTS assay. It counts as functional, cell-based. An outline of the steps: as §1
Test [4] deals with Nucleic Acid. Nature of the test: Binding affinity to c-MYC G-quadruplex DNA at 2 uM after 48 hrs by competition dialysis method. It counts as nucleic-acid assay. An outline of the steps:
(§2)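 DNA at 75 μM in 50 mM Tris-HCl with 25 mM KCl. Duplexes annealed by heating to 95 °C then slow cooling at 1 °C/min. G-quadruplexes formed by 95 °C for 10 min with rapid air cooling, topology checked by CD. Dialysed 48 h in a cold room against BPES with 25 mM KCl and 2 μM compound. Bound compound measured by UV absorbance against a standard curve, expressed per binding site. Run in duplicate.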

Test [5] relates to Nucleic Acid. Nature of the test: Binding affinity to dGdC DNA at 2 uM after 48 hrs by competition dialysis method. It counts as nucleic-acid assay. The method in brief:
as §2

For test [6], the system named is Nucleic Acid. Nature of the test: Binding affinity to dAdT DNA at 2 uM after 48 hrs by competition dialysis method. It counts as nucleic-acid assay. The method in brief: as §2
The test system of test [7] is Nucleic Acid. The experiment in a line: Binding affinity to c-MYC G-quadruplex DNA in human HCT116 cells assessed as decrease in c-MYC mRNA expression at 23 uM from 6 to 48 hrs by RT-PCR analysis. It counts as cell-based. Conditions: HCT-116.
In test [8] the test system is Nucleic Acid. The experiment in a line: Binding affinity to HIF1alpha G-quadruplex DNA in human HCT116 cells assessed as change in HIF1alpha mRNA expression at 23 uM up to 48 hrs by RT-PCR analysis. Type of test: cell-based. Conditions: HCT-116.
For test [9], the system named is Nucleic Acid. Nature of the test: Binding affinity to HIF1alpha G-quadruplex DNA in human HCT116 cells assessed as change in HIF1alpha mRNA expression at 31 uM up to 48 hrs by RT-PCR analysis. It counts as cell-based. Conditions: HCT-116.
For test [10], the system named is Nucleic Acid. Nature of the test: Binding affinity to hTERT G-quadruplex DNA in human HCT116 cells assessed as downregulation of hTERT mRNA expression at 23 uM by RT-PCR analysis. The note with it: HCT-116, TDE = time-dependent effect. It counts as cell-based.
In test [11] the test system is Nucleic Acid. Nature of the test: Binding affinity to PDGFRbeta G-quadruplex DNA in human HCT116 cells assessed as change in PDGFRbeta mRNA expression at 23 uM up to 48 hrs by RT-PCR analysis. It counts as cell-based. The note with it: HCT-116.
The test system of test [12] is Nucleic Acid. The experiment in a line: Binding affinity to VEGFA G-quadruplex DNA in human HCT116 cells assessed as change in VEGFA mRNA expression at 23 uM up to 48 hrs by RT-PCR analysis. Type of test: cell-based. The note with it: HCT-116.
Test [13] relates to Nucleic Acid. The experiment in a line: Decrease of c-MYC G-quadruplex DNA-mediated c-MYC expression in exon1 in human CA46 cells at 19.4 uM at 24 hrs by exon-specific assay. Type of test: cell-based.
For test [14], the system named is Nucleic Acid. Nature of the test: Decrease of c-MYC G-quadruplex DNA-mediated c-MYC expression in exon1 in human CA46 cells at 19.4 uM at 48 hrs by exon-specific assay. It counts as cell-based.
Test [15] relates to Nucleic Acid. The experiment in a line: Decrease of c-MYC G-quadruplex DNA-mediated c-MYC expression in exon1 in human CA46 cells at 19.4 uM at 6 hrs by exon-specific assay. It counts as cell-based.
Test [16] deals with HCT-116. The experiment in a line: Cytotoxicity against human HCT116 cells after 24 hrs by MTS assay. Conditions: HCT-116, 24 h. It counts as functional, cell-based.
Test [17] relates to CA46. The experiment in a line: Cytotoxicity against human CA46 cells after 24 hrs by MTS assay. It counts as functional, cell-based. Conditions: CA46, 24 h.
The subject of test [18] is Nucleic Acid. The experiment in a line: Binding affinity to HIF1alpha G-quadruplex DNA at 2 uM after 48 hrs by competition dialysis method. Type of test: nucleic-acid assay. An outline of the steps: as §2
Test [19] relates to Nucleic Acid. Nature of the test: Binding affinity to hTERT G-quadruplex DNA at 2 uM after 48 hrs by competition dialysis method. Type of test: nucleic-acid assay. The method in brief: as §2
In test [20] the test system is Nucleic Acid. Nature of the test: Binding affinity to PDGFRbeta G-quadruplex DNA at 2 uM after 48 hrs by competition dialysis method. It counts as nucleic-acid assay. The method in brief:
as §2

For test [21], the system named is Nucleic Acid. Nature of the test: Binding affinity to c-MYC G-quadruplex DNA in human HCT116 cells assessed as decrease in c-MYC mRNA expression at 31 uM at 6 hrs by RT-PCR analysis. Type of test: cell-based. Conditions: HCT-116.
The subject of test [22] is Nucleic Acid. Nature of the test: Binding affinity to c-MYC G-quadruplex DNA in human HCT116 cells assessed as decrease in c-MYC mRNA expression at 31 uM at 48 hrs by RT-PCR analysis. It counts as cell-based. The note with it: HCT-116.
For test [23], the system named is Nucleic Acid. The experiment in a line: Binding affinity to hTERT G-quadruplex DNA in human HCT116 cells assessed as downregulation of hTERT mRNA expression at 31 uM at 6 hrs by RT-PCR analysis. It counts as cell-based. Conditions: HCT-116.
The test system of test [24] is Nucleic Acid. The experiment in a line: Binding affinity to hTERT G-quadruplex DNA in human HCT116 cells assessed as downregulation of hTERT mRNA expression at 31 uM at 24 hrs by RT-PCR analysis. It counts as cell-based. The note with it: HCT-116.
Test [25] deals with Nucleic Acid. Nature of the test: Binding affinity to hTERT G-quadruplex DNA in human HCT116 cells assessed as downregulation of hTERT mRNA expression at 31 uM at 48 hrs by RT-PCR analysis. It counts as cell-based. Conditions: HCT-116.
Test [26] concerns Nucleic Acid. Nature of the test: Binding affinity to PDGFRbeta G-quadruplex DNA in human HCT116 cells assessed as downregulation of PDGFRbeta mRNA expression at 31 uM at 6 hrs by RT-PCR analysis. Type of test: cell-based. Conditions: HCT-116.
Test [27] relates to Nucleic Acid. Nature of the test: Binding affinity to PDGFRbeta G-quadruplex DNA in human HCT116 cells assessed as downregulation of PDGFRbeta mRNA expression at 31 uM at 24 hrs by RT-PCR analysis. Type of test: cell-based. The note with it: HCT-116.
Test [28] relates to Nucleic Acid. Nature of the test: Binding affinity to PDGFRbeta G-quadruplex DNA in human HCT116 cells assessed as downregulation of PDGFRbeta mRNA expression at 31 uM at 48 hrs by RT-PCR analysis. It counts as cell-based. Conditions: HCT-116.
For test [29], the system named is HCT-116. The experiment in a line: Increase in VEGFA G-quadruplex DNA expression in human HCT116 cells by qPCR analysis. Type of test: functional, cell-based.
For test [30], the system named is Nucleic Acid. Nature of the test: Decrease of c-MYC G-quadruplex DNA-mediated c-MYC expression in exon1 in human CA46 cells at 2.8 uM at 24 hrs by exon-specific assay. Type of test: cell-based.
In test [31] the test system is Nucleic Acid. The experiment in a line: Decrease of c-MYC G-quadruplex DNA-mediated c-MYC expression in exon1 in human CA46 cells at 2.8 uM at 48 hrs by exon-specific assay. It counts as cell-based.
Test [32] concerns Nucleic Acid. Nature of the test: Decrease of c-MYC G-quadruplex DNA-mediated c-MYC expression in exon1 in human CA46 cells at 2.8 uM at 6 hrs by exon-specific assay. It counts as cell-based.

SMILES strings stand for the structures. Activity calls are given as the source filed them. No cut-off for these calls is given here. Some results are limits rather than exact numbers.

Take `CN(C)CCN1CCN(c2c3cc(-c4ccncc4)ccc3nc3c2[nH]c2ccccc23)CC1`: the ΔTm in [1] was 8.6 °C. Moreover, the IC50 came out at 20.9 µM in test [2] and 45 µM in test [3].

Take `CN(C)CCN1CCN(c2c3cc(-c4ccc(CCN5CCOCC5)cc4)ccc3nc3c2[nH]c2ccccc23)CC1`: in [1], the shift in melting temperature (ΔTm) was found to be 13.1 °C. For the same molecule, the half-inhibitory concentration (IC50) in test [2] is 3.8 µM; in [3], 10.8 µM.

With `CN(C)CCCn1c2ccccc2c2nc3ccccc3c(N3CCN(C)CC3)c21`, the thermal shift (ΔTm) in [1] came to 2.8 °C. For the same molecule, the IC50 stood at 2.98 µM in [2] and 7.03 µM in test [3].

As for `OCCCN1CCN(c2c3ccccc3nc3c2[nH]c2ccccc23)CC1`, the ΔTm in test [1] came out at 1.3 °C. The IC50 in [2] was 2.4 µM; in test [3] it was over 100 µM.

On to `CCN(CC)CCN1CCN(c2c3ccccc3nc3c2[nH]c2ccccc23)CC1`, for which the ΔTm in test [1] came to 10.3 °C. The IC50 in [2] came out at 3.4 µM; in test [3], 26 µM.

On to `c1ccc2c(N3CCN(CCN4CCOCC4)CC3)c3[nH]c4ccccc4c3nc2c1`, for which, in [1], the shift in melting temperature (ΔTm) came to 5.9 °C. Further, the IC50 stood at 9.1 µM in test [2] and 52.9 µM in [3].

`c1ccc2c(-c3ccc(CCN4CCOCC4)cc3)c3[nH]c4ccccc4c3nc2c1`: the ΔTm in [1] amounted to 1.9 °C. The IC50 in test [2] and in [3] was over 100 µM throughout.

For the molecule `CN(C)CCN1CCN(c2c3cc(-c4ccc(F)c(F)c4)ccc3nc3c2[nH]c2ccccc23)CC1`, the ΔTm in test [1] is 6.5 °C. Further, the IC50 in [2] was found to be 3.7 µM; in [3], 5.8 µM.

With `CN(C)CCN1CCN(c2c3ccccc3nc3c2[nH]c2ccccc23)CC1`, the ΔTm in test [1] is 6.7 °C. Also, the IC50 is 0.97 µM in [2], 2.33 µM in [3], 23 µM in test [16] and 19.4 µM in test [17]. Further, the outcome in test [4], in test [5], in test [6], in [7], in test [11] and in test [12] was Active. Besides, the outcome in [8], in test [9], in [13], in test [14] and in test [15] was inactive. For the same molecule, the Activity result in test [10] was “tde”.

For `CN(C)CCCn1c2ccccc2c2nc3ccccc3c(N3CCN(CCN(C)C)CC3)c21`, the ΔTm in test [1] came to 16.5 °C. Moreover, the IC50 in test [2] came to 3.4 µM; in test [3], 3.1 µM; in test [16], 31 µM; in test [17] it was 2.8 µM. The outcome in test [18], in test [19], in test [20], in test [5], in [6] and in test [21] was Active. Also, the outcome in test [23], in [24], in test [26], in test [27] and in [29] was Active. Also, the outcome in [22], in [8], in test [9], in [25], in test [28] and in test [30] was inactive. The outcome in test [31] and in test [32] was inactive.

As to `CN1CCN(c2c3ccccc3nc3c2[nH]c2ccccc23)CC1`, in test [1], the ΔTm turned out to be 3 °C. The IC50 in test [2] worked out at 3.5 µM; in test [3], 5.44 µM.

Consider `CN(C)CCCN1CCN(c2c3ccccc3nc3c2[nH]c2ccccc23)CC1`, for which the ΔTm in test [1] stood at 11.4 °C. For the same molecule, the values for the IC50 in test [2] and in test [3] were 0.9 µM and 11.8 µM, respectively.

As to `CCN(CC)CCNc1c2ccccc2nc2c1[nH]c1ccccc12`, the ΔTm in [1] was found to be 5.2 °C. The IC50 was determined as 0.11 µM in test [2], 0.7 µM in [3] and 10 µM in [17].

For the molecule `c1ccc2c(N3CCN(CCN4CCCCC4)CC3)c3[nH]c4ccccc4c3nc2c1`, the ΔTm in [1] stood at 8.8 °C. The IC50 was found to be 0.5 µM in test [2] and 56.1 µM in test [3].

For `COCCCN1CCN(c2c3ccccc3nc3c2[nH]c2ccccc23)CC1`, in test [1], the ΔTm stood at 6.3 °C. Moreover, the figures for the IC50 in test [2] and in [3] were 6.3 µM and 21.3 µM, respectively.

As to `c1ccc2c(N3CCNCC3)c3[nH]c4ccccc4c3nc2c1`, the ΔTm in test [1] came to 6.7 °C. Moreover, the IC50 is 4.3 µM in test [2] and 33.9 µM in test [3].
